The results in this text go back to ChEMBL document CHEMBL1140964, “1,8-Naphthyridines VII. New substituted 5-amino[1,2,4]triazolo[4,3-a][1,8]naphthyridine-6-carboxamides and their isosteric analogues, exhibiting notable anti-inflammatory and/or analgesic activities, but no acute gastrolesivity” (Eur J Med Chem, 2008).

In general, inhibition refers to the drop in the measured response relative to a control, in per cent.

Data set [1] deals with Rattus norvegicus. In words: Antiinflammatory activity against carrageenan-induced paw edema in Wistar rat at 6.25 mg/kg, po dose administered 1 hr before carrageenan challenge assessed after 3 hrs. The data set is classed as functional. The essentials:
(§1)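 Wistar rats (250–300 g, either sex), fasted overnight, dosed by oral gavage with the compound suspended in 0.5% methylcellulose. Controls received vehicle alone, with 8–10 animals per group. Dosing started at 100 mg/kg and was halved stepwise. Carrageenan (1%, 0.1 mL) was injected subplantar 1 h post-dose. Paw volume was measured by plethysmometer immediately and at 3 h, and % inhibition of swelling was calculated versus controls (Student's t-test).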

In data set [2] the test system is Mus musculus. The experiment in a line: Antinociceptive activity in Swiss mouse assessed as inhibition of acetic acid-induced writhing response at 50 mg/kg, po dose administered 1 hr before acetic acid challenge measured for 30 mins. The data set is classed as functional. In outline: (§2)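 Swiss mice (25–35 g, either sex), fasted overnight, received compound orally in 0.5% methylcellulose or vehicle, with 8–10 per group. Testing started at 100 mg/kg with successive twofold dose reductions. Writhes were counted for 30 min after acetic acid injection. Percent inhibition of the writhing response was calculated versus vehicle controls (Student's t-test).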
A general note: An intraperitoneal irritant provokes the stretching counted in writhing tests.

Data set [3] relates to Rattus norvegicus. In words: Antiinflammatory activity against carrageenan-induced paw edema in Wistar rat at 100 mg/kg, po dose administered 1 hr before carrageenan challenge assessed after 3 hrs. The data set is classed as functional. In outline: as §1
(In general: The carrageenan paw model is a standard test of acute inflammation.)

Data set [4] relates to Rattus norvegicus. In words: Antiinflammatory activity against carrageenan-induced paw edema in Wistar rat at 12.5 mg/kg, po dose administered 1 hr before carrageenan challenge assessed after 3 hrs. It is filed as functional. In outline: as §1
In data set [5] the test system is Mus musculus. In words: Antinociceptive activity in Swiss mouse assessed as inhibition of acetic acid-induced writhing response at 200 mg/kg, po dose administered 1 hr before acetic acid challenge measured for 30 mins. The data set is classed as functional.
The test system of data set [6] is Rattus norvegicus. The experiment in a line: Antiinflammatory activity against carrageenan-induced paw edema in Wistar rat at 50 mg/kg, po dose administered 1 hr before carrageenan challenge assessed after 3 hrs. It is filed as functional. In outline:
as §1

The subject of data set [7] is Mus musculus. In words: Sedative activity in Swiss mouse assessed as inhibition of spontaneous locomotor activity at 100 mg/kg, po dose measured for every 5 mins during 60 to 90 mins. Also on record: dose 100 mg/kg, route oral. It is filed as organism-based. The essentials:
(§3)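 Fasted Swiss mice (25–35 g, either sex) were given compound orally in 0.5% methylcellulose or vehicle. Each mouse was placed alone in a photobeam-type activity cage, with counts recorded every 5 min for 90 min. Pulses from the final 30 min were scored, with testing run 9:00–13:00. Percent inhibition was calculated versus controls (Student's t-test).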

The test system of data set [8] is Mus musculus. The experiment in a line: Antinociceptive activity in Swiss mouse assessed as inhibition of acetic acid-induced writhing response at 100 mg/kg, po dose administered 1 hr before acetic acid challenge measured for 30 mins. The data set is classed as functional. The essentials: as §2
Data set [9] deals with Rattus norvegicus. The experiment in a line: Antiinflammatory activity against carrageenan-induced paw edema in Wistar rat at 200 mg/kg, po dose administered 1 hr before carrageenan challenge assessed after 3 hrs. The data set is classed as functional.
Data set [10] deals with Rattus norvegicus. The experiment in a line: Antiinflammatory activity against carrageenan-induced paw edema in Wistar rat at 25 mg/kg, po dose administered 1 hr before carrageenan challenge assessed after 3 hrs. The data set is classed as functional. In outline: as §1
The test system of data set [11] is Rattus norvegicus. The experiment in a line: Acute gastrolesivity in Wistar rat assessed as appearance of gastric lesions at 200 mg/kg, po after 5 hrs. The data set is classed as toxicity, organism-based, Stomach. The arrangement: dose 200 mg/kg, route oral. Particulars: in vivo. In outline: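 Wistar rats (250–300 g, either sex), fasted overnight, given the compound orally at 200 mg kg-1 as a suspension in 0.5% methylcellulose by gavage (1 mL/100 g); 8 rats per compound. Stomachs were fixed in 2% formalin, opened along the greater curvature, and examined under a stereomicroscope by a blinded observer. The result is the number of rats with gastric damage over the number treated.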

Data set [12] deals with Rattus norvegicus. In words: Antiinflammatory activity against carrageenan-induced paw edema in Wistar rat at 3.12 mg/kg, po dose administered 1 hr before carrageenan challenge assessed after 3 hrs. The data set is classed as functional.
Data set [13] concerns Mus musculus. In words: Sedative activity in Swiss mouse assessed as inhibition on spontaneous locomotor activity at 25 mg/kg, po measured for every 5 mins during 60 to 90 mins. The data set is classed as functional, organism-based. The arrangement: dose 25 mg/kg, route oral. In outline:
as §3

Data set [14] deals with Mus musculus. In words: Sedative activity in Swiss mouse assessed as inhibition on spontaneous locomotor activity at 12.5 mg/kg, po dose measured for every 5 mins during 60 to 90 mins. Also on record: dose 12.5 mg/kg, route oral. The data set is classed as ADME, organism-based. The essentials:
as §3

For data set [15], the system named is Mus musculus. The experiment in a line: Antinociceptive activity in Swiss mouse assessed as inhibition of acetic acid-induced writhing response at 3.12 mg/kg, po dose administered 1 hr before acetic acid challenge measured for 30 mins. The data set is classed as functional.
Data set [16] has as its system Mus musculus. The experiment in a line: Antinociceptive activity in Swiss mouse assessed as inhibition of acetic acid-induced writhing response at 12.5 mg/kg, po dose administered 1 hr before acetic acid challenge measured for 30 mins. It is filed as functional. In outline:
as §2

Data set [17] concerns Mus musculus. In words: Antinociceptive activity in Swiss mouse assessed as inhibition of acetic acid-induced writhing response at 6.25 mg/kg, po dose administered 1 hr before acetic acid challenge measured for 30 mins. It is filed as functional. The essentials: as §2
For data set [18], the system named is Mus musculus. The experiment in a line: Antinociceptive activity in Swiss mouse assessed as inhibition of acetic acid-induced writhing response at 25 mg/kg, po dose administered 1 hr before acetic acid challenge measured for 30 mins. The data set is classed as functional. The essentials:
as §2

For data set [19], the system named is Mus musculus. In words: Sedative activity in Swiss mouse assessed as inhibition on spontaneous locomotor activity at 6.25 mg/kg, po measured for every 5 mins during 60 to 90 mins. It is filed as ADME, organism-based. Also on record: dose 6.25 mg/kg, route oral. The essentials:
as §3

In data set [20] the test system is Mus musculus. The experiment in a line: Antinociceptive activity in Swiss mouse assessed as inhibition of acetic acid-induced writhing response at 0.8 mg/kg, po dose administered 1 hr before acetic acid challenge measured for 30 mins. It is filed as functional.
For data set [21], the system named is Mus musculus. In words: Antinociceptive activity in Swiss mouse assessed as inhibition of acetic acid-induced writhing response at 1.6 mg/kg, po dose administered 1 hr before acetic acid challenge measured for 30 mins. The data set is classed as functional.
Data set [22] concerns Rattus norvegicus. The experiment in a line: Antiinflammatory activity against carrageenan-induced paw edema in Wistar rat at 10 mg/kg, po dose administered 1 hr before carrageenan challenge assessed after 3 hrs. It is filed as functional.
The species entered for data set [23] is Mus musculus. The experiment in a line: animal or person. The conditions noted are these: Swiss, po, read-out: INH.

`CCN(CC)C(=O)c1c(NCC(C)C)c2cccnc2n2c(C(C)C)nnc12` returned an inhibition in vivo at 6.25 mg/kg in the data set on Rattus norvegicus [1] of 27%. In addition, the inhibition in vivo at 50 mg/kg came out at 33% in the data set with Mus musculus [2] and 66% in the data set on Rattus norvegicus [6]. The figures for the inhibition in vivo at 100 mg/kg in the data set on Rattus norvegicus [3] and in the data set with Mus musculus [8] were 70% and 100%, respectively. In the data set with Rattus norvegicus [4], this compound had an inhibition in vivo at 12.5 mg/kg of 50%. The inhibition in vivo at 200 mg/kg with Mus musculus [5] came to 100%; with Rattus norvegicus [9] it was 74%. The inhibition at 100 mg/kg with Mus musculus [7] was determined as 15%. Also, the inhibition in vivo at 25 mg/kg in the data set with Rattus norvegicus [10] stood at 61%. In the data set with Rattus norvegicus [11], the Activity result is “Non-toxic”. In the data set with Rattus norvegicus [12], this compound returned an inhibition in vivo at 3.12 mg/kg of 18%.

With `CCC(CC)Nc1c(C(=O)N(CC)CC)c2nnc(C(C)C)n2c2ncccc12`, the inhibition in vivo at 6.25 mg/kg stood at 11% in the data set on Rattus norvegicus [1] and 36% in the data set with Mus musculus [17]. Also, the inhibition at 25 mg/kg in the data set with Mus musculus [13] was found to be 70%. The inhibition in vivo at 50 mg/kg worked out at 75% with Mus musculus [2] and 47% with Rattus norvegicus [6]. Besides, the inhibition at 12.5 mg/kg in the data set on Mus musculus [14] came out at 92%. Besides, the inhibition in vivo at 100 mg/kg with Rattus norvegicus [3] amounted to 50%; in the data set on Mus musculus [8], 91%. Also, in the data set on Mus musculus [15], the inhibition in vivo at 3.12 mg/kg was determined as 18%. Besides, the inhibition in vivo at 12.5 mg/kg in the data set on Rattus norvegicus [4] was 45%; with Mus musculus [16], 49%. Moreover, the inhibition at 100 mg/kg in the data set on Mus musculus [7] worked out at 97%. Also, the inhibition in vivo at 25 mg/kg was 47% in the data set on Rattus norvegicus [10] and 58% with Mus musculus [18]. Moreover, the inhibition at 6.25 mg/kg with Mus musculus [19] worked out at 81%.

In the case of `CCN(CC)C(=O)c1c(N2CCN(C)CC2)c2cccnc2n2c(C(C)C)nnc12`, the inhibition at 25 mg/kg with Mus musculus [13] was 99%. Moreover, in the data set with Mus musculus [2], the inhibition in vivo at 50 mg/kg came to 85%. Moreover, the inhibition at 12.5 mg/kg with Mus musculus [14] amounted to 74%. Besides, the inhibition in vivo at 100 mg/kg was 23% in the data set on Rattus norvegicus [3] and 88% in the data set with Mus musculus [8]. Besides, in the data set on Mus musculus [15], the inhibition in vivo at 3.12 mg/kg amounted to 85%. The results for the inhibition in vivo at 200 mg/kg in the data set on Mus musculus [5] and with Rattus norvegicus [9] were 86% and 34%, respectively. The inhibition in vivo at 12.5 mg/kg in the data set with Mus musculus [16] was found to be 92%. Further, in the data set with Mus musculus [17], the inhibition in vivo at 6.25 mg/kg came to 83%. Further, in the data set on Mus musculus [7], the inhibition at 100 mg/kg came to 94%. For the same compound, in the data set on Mus musculus [20], the inhibition in vivo at 0.8 mg/kg is 3%. In addition, in the data set with Mus musculus [21], the inhibition in vivo at 1.6 mg/kg was 39%. The inhibition in vivo at 25 mg/kg in the data set on Mus musculus [18] was 90%. In the data set with Rattus norvegicus [11], the Activity entry is given as “Non-toxic”. In addition, the inhibition at 6.25 mg/kg with Mus musculus [19] is 19%.

The compound `CCNc1c(C(=O)N(CC)CC)c2nnc(C(C)C)n2c2ncccc12` yielded an inhibition in vivo at 6.25 mg/kg in the data set with Rattus norvegicus [1] of 33%. The inhibition in vivo at 50 mg/kg in the data set with Mus musculus [2] was 20%; with Rattus norvegicus [6] it was 63%. Moreover, the inhibition in vivo at 100 mg/kg in the data set with Rattus norvegicus [3] was determined as 63%; in the data set with Mus musculus [8], 100%. This compound had an inhibition in vivo at 12.5 mg/kg with Rattus norvegicus [4] of 35%. Further, the inhibition in vivo at 200 mg/kg in the data set on Mus musculus [5] came to 100%; in the data set with Rattus norvegicus [9], 65%. Moreover, the inhibition at 100 mg/kg in the data set with Mus musculus [7] turned out to be 13%. The compound also had an inhibition in vivo at 25 mg/kg with Rattus norvegicus [10] of 61%. Moreover, in the data set with Rattus norvegicus [11], the Activity entry is “Non-toxic”. In addition, the inhibition in vivo at 3.12 mg/kg in the data set with Rattus norvegicus [12] came to 9%.

As for `COc1ccc2c(c1)c(CC(=O)O)c(C)n2C(=O)c1ccc(Cl)cc1` [INDOMETHACIN], the inhibition in vivo at 10 mg/kg in the data set with Rattus norvegicus [22] stood at 51%; in the data set filed under Mus musculus [23], 84%.
